Assay results reported in ChEMBL document CHEMBL1149272, “Catecholic flavonoids acting as telomerase inhibitors” (J Med Chem, 2004).
Activity calls are given as the source filed them. The rule behind the calls is not given here.

Legend:
[1] = molecular target: T1, Telomerase reverse transcriptase (Homo sapiens, UniProt O14746); experiment: Inhibition of human telomerase from HEK293 cell extracts by Flash-Plate assay; assay type: cell-free
Method in brief: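 Affinity-enriched telomerase extract from HEK293 cells overexpressing telomerase, adjusted to 5 fmol dNTP incorporation min-1 µL-1, in buffer with 50 mM Tris-acetate pH 8.5, 150 mM K acetate, 1 mM MgCl2, 1 mM EGTA. Buffer also held 10 µM dATP, 20 µM dGTP, 120 µM TTP and 500 nM 5'-biotinylated primer. Compounds in DMSO at 0.01-10 µM; 2 h at 37 °C. Elongated primer hybridized to a 33P-labeled complementary probe, captured on streptavidin Flash-Plate; IC50 from radioactivity.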

[2] = molecular target: T1, Telomerase reverse transcriptase; conditions: A-431, 1 uM
[3] = molecular target: DNA-directed RNA polymerase (Enterobacteria phage T3) (UniProt P07659); experiment: Inhibition of T3 RNA polymerase up to 2 uM
[4] = molecular target: T1, Telomerase reverse transcriptase; conditions: 1 uM

T1 sequence (O14746 whole entry): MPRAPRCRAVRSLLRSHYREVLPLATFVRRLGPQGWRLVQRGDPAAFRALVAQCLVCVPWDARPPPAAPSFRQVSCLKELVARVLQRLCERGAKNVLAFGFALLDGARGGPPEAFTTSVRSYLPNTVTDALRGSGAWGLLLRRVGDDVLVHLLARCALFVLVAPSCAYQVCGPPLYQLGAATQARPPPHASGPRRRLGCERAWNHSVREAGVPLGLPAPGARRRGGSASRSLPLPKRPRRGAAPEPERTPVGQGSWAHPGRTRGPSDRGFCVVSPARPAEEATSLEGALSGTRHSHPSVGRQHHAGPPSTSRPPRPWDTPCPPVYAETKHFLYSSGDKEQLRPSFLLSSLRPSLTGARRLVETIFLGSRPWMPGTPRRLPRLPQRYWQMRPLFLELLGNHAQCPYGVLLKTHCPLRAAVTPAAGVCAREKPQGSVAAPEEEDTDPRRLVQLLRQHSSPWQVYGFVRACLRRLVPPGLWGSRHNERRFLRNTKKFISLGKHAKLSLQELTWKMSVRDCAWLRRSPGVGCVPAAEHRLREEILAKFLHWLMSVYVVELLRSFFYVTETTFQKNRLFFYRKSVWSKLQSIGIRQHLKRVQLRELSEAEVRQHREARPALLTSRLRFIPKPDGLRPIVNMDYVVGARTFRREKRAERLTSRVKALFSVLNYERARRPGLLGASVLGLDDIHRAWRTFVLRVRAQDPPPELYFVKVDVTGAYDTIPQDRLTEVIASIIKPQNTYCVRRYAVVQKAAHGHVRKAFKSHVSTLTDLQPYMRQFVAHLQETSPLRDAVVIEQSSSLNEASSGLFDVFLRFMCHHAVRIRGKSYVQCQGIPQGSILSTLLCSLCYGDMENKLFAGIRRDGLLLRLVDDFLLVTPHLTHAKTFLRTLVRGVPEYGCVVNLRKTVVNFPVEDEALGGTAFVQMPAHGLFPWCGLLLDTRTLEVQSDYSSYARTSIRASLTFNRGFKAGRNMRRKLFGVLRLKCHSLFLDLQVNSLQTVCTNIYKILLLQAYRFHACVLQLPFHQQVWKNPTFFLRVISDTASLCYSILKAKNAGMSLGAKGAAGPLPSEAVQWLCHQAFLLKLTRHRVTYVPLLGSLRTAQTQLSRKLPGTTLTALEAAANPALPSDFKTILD
Sequence of DNA-directed RNA polymerase (Enterobacteria phage T3) (P07659 whole entry): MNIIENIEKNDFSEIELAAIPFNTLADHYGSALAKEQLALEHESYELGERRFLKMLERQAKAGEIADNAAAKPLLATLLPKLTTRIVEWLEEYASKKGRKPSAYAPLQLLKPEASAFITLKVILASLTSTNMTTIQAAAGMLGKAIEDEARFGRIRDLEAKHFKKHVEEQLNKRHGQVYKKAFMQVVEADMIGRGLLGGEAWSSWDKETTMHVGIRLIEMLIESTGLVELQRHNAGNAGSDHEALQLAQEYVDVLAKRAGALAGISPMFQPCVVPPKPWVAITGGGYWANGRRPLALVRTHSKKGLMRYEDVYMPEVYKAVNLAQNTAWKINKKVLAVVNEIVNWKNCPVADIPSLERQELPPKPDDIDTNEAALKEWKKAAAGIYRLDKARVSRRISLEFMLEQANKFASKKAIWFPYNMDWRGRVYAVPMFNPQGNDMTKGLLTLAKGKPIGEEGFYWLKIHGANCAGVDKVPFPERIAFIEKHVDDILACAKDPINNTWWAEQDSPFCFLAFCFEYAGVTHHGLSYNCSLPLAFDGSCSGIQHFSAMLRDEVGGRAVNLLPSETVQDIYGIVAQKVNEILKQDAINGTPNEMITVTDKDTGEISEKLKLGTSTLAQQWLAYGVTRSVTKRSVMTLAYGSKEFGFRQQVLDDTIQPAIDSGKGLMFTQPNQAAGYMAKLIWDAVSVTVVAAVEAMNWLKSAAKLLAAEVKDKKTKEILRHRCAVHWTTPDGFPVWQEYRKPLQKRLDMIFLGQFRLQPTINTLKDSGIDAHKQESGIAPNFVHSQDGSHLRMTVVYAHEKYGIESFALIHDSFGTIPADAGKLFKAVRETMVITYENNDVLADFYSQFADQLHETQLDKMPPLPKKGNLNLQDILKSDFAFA

| IC50 [1] [µM] | SMILES | also measured |
| --- | --- | --- |
| 50 | O=c1cc(-c2cccc(O)c2)oc2c(O)c(O)ccc12 | – |
| 36 | O=c1cc(-c2ccccc2)oc2c(O)c(O)ccc12 [7,8-DIHYDROXYFLAVONE] | – |
| > 40 | O=c1cc(-c2ccc(O)c(O)c2)oc2c(O)cccc12 | – |
| > 40 | O=c1cc(-c2ccc(O)c(O)c2)oc2ccccc12 | – |
| 0.2 | O=c1cc(-c2ccc(O)c(O)c2)oc2c(O)c(O)ccc12 | inhibition [2]: 50%; Activity [3]: inactive; inhibition [4]: 50% |
| 11.7 | COc1ccc(-c2cc(=O)c3ccc(O)c(O)c3o2)cc1OC | – |
| 11 | COc1ccc(-c2cc(=O)c3ccc(O)c(O)c3o2)cc1O | – |
| 4 | O=c1cc(-c2ccc3[nH]cnc3c2)oc2c(O)c(O)ccc12 | – |

Further lines, the molecule ahead of its results:

| SMILES | IC50 [1] [µM] | also measured |
| --- | --- | --- |
| COc1ccc2c(=O)cc(-c3ccc4[nH]c(CCCN(C)C)nc4c3)oc2c1OC | 0.47 | – |
| O=C(/C=C/c1ccc(O)c(O)c1)c1ccc(O)c(O)c1O | 6 | – |
| Cc1nc2cc(-c3cc(=O)c4ccc(O)c(O)c4o3)ccc2[nH]1 | > 40 | – |
| O=c1[nH]c2ccc(-c3cc(=O)c4ccc(O)c(O)c4o3)cc2[nH]c1=O | > 40 | – |
| O=c1[nH]c2ccc(-c3cc(=O)c4ccc(O)c(O)c4o3)cc2[nH]1 | 1.2 | – |
| COc1ccc2c(=O)cc(-c3ccc(O)c(O)c3)oc2c1OC | > 40 | – |
| O=c1cc(-c2ccc(O)c(O)c2)oc2c(O)c(O)c(Cl)cc12 | 0.82 | – |
| COc1ccc2c(=O)cc(-c3ccc4[nH]c(C)nc4c3)oc2c1OC | 22.1 | – |
| O=C(/C=C/c1ccc(O)c(O)c1)c1ccc(O)c(O)c1 | 1.7 | – |
| O=c1cc(-c2ccc(O)c(O)c2)oc2cc(O)ccc12 | > 40 | – |
| COc1ccc2c(=O)cc(-c3ccc4[nH]c(=O)c(=O)[nH]c4c3)oc2c1OC | > 40 | – |
